Measured values pooled from the literature.
Protocols differ between the studies behind these lines.
Target: Serine/threonine-protein kinase D2 (PRKD2, Homo sapiens, UniProt Q9BZL6)
Sequence (Q9BZL6 1-878, as in one of the studies): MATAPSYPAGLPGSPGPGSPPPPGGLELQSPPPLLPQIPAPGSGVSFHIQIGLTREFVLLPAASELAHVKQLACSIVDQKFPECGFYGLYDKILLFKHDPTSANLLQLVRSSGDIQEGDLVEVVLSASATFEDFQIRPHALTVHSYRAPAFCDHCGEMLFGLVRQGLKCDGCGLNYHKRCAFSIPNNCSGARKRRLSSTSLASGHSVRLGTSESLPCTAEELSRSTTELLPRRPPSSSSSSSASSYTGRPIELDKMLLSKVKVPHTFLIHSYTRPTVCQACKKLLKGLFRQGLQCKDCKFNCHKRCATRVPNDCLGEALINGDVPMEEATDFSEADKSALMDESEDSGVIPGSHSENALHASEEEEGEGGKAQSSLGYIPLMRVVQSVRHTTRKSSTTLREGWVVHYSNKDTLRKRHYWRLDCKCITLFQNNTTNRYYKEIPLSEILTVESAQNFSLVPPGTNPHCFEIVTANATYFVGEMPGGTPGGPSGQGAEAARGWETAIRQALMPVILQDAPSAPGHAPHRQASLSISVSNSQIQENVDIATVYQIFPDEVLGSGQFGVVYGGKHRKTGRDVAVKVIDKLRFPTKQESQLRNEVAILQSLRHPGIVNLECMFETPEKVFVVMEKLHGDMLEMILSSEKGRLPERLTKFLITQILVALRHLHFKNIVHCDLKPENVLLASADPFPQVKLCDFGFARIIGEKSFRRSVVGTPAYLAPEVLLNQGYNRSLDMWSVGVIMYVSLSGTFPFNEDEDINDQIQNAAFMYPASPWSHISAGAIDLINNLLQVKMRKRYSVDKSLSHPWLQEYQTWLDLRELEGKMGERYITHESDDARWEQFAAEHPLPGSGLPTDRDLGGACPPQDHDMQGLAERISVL

SMILES	test	conditions	quantity	value
Cc1ccc(NC(=O)c2ccnc(C(F)(F)F)c2)cc1-c1cc(OCCO)nc(N2CCOCC2)c1	binding	1 µM	remaining binding	88%
CO[C@@H]1[C@H](N(C)C(=O)c2ccccc2)C[C@H]2O[C@]1(C)n1c3ccccc3c3c4c(c5c6ccccc6n2c5c31)C(=O)NC4	enzyme activity, inhibitor	1 µM	inhibition	18%
C#Cc1cc(-c2cc(Nc3nc(N[C@@H](C)c4ccc(F)cn4)ncc3Cl)n[nH]2)ccc1C=O	enzyme activity, inhibitor	0.2 µM	inhibition	5.36%
CCCCC(=O)Nc1ccc(-c2ccc3ncn(CCC)c(=O)c3c2)cn1	binding, competition with immobilised ligand	0.5 µM	remaining binding	88%
C[C@H]1CC[C@H](n2c3cnccc3c3cnc(Nc4ccc5c(n4)CCN(C(=O)CO)C5)nc32)CC1	cell-free assay	1 µM	remaining signal	100%
C=CC(=O)N1CCC([C@@H]2CCNc3c(C(N)=O)c(-c4ccc(Oc5ccccc5)cc4)nn32)CC1	enzyme activity, inhibitor	1 µM	inhibition	3%
Cc1cc(O)c(-c2ccc([C@@H](C)CN(C)C)cc2)c2c1[nH]c(=O)c1sccc12	enzyme activity, inhibitor	0.1 µM	inhibition	-4.52%
COc1ccc2oc(-c3ccc4nc(N)oc4c3)c/c(=N\c3ccccc3NC(=O)CCN)c2c1	binding	1 µM	remaining binding	94%
C1=C/COCc2cc(ccc2OCCN2CCCC2)Nc2nccc(n2)-c2cccc(c2)COC/1	binding	0.1 µM	remaining binding	100%
